Experiments:
HCT-116 = experiment: Inhibitory activity against human colon tumor cell sensitive to paclitaxel.; type: functional, cell-based
M109 [1] = experiment: In vivo efficacy against Madison Murine lung carcinoma M109 tumors implanted ip and the drug given ip on days 5 and 8 post implantation.; type: functional, Mus musculus
Summary of the method: (§1)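 M109 tumor was implanted ip and drug given ip on days 5 and 8 after implantation. Read-out was %T/C of the analogue at its maximum tolerated dose, reported against %T/C for paclitaxel at a historically determined efficacious dose, which is not its MTD. %T/C above 125% is counted as active.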

[2] = Ratio of IC50 values of HCT116 MDR resistant cell line to HCT-116 sensitive cell line.; type: functional
Summary of the method: (§2)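 IC50 was measured in the HCT-116/MDR paclitaxel-resistant human colon tumor line and in parental paclitaxel-sensitive HCT-116 cells. The ratio is resistant IC50 divided by sensitive IC50.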

[3] = Inhibition of tubulin polymerization compared paclitaxel.; type: functional
Summary of the method: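 Tubulin polymerization was followed by optical density. The value is the compound concentration giving a change of 0.01 OD/h, expressed as a ratio to the paclitaxel concentration giving the same change.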

M109 [4] = experiment: In vivo efficacy against Madison Murine lung carcinoma M109 tumors implanted ip and the drug given ip on days 5 and 8 post implantation; type: functional, Mus musculus; summary of the method: as §1
[5] = Ratio of IC50 values of HCT116 MDR resistant cell line to HCT-116 sensitive cell line; type: functional; summary of the method: as §2
Mus musculus [6] = species: Mus musculus; experiment: Number of cures/total at optimal dose of 2 units for q2dx5;8 schedule in mice infected with A2780 (ovarian carcinoma) cells; 0/8; type: functional
Mus musculus [7] = species: Mus musculus; experiment: Number of cures/total at optimal dose of 30 units for q2dx5;12 schedule in mice infected with HOC79 (ovarian ca.) cells; 0/8; type: functional
Mus musculus [8] = species: Mus musculus; experiment: Number of cures/total at optimal dose of 30 units for q2dx5;26 schedule in mice infected with L2987 (Lung carcinoma) cells; 0/8; type: functional
Mus musculus [9] = species: Mus musculus; experiment: Number of cures/total at optimal dose of 40 units for q2dx5;10 schedule in mice infected with HCT/pk (Colon ca.) cells; 1/8; type: functional
Mus musculus [10] = species: Mus musculus; experiment: Gross log cell kill activity at optimal dose of 40 units for q2dx5;10 schedule in mice infected with HCT/pk (Colon ca.) cells.; type: functional
Mus musculus [11] = species: Mus musculus; experiment: Gross log cell kill activity at optimal dose of 2 units for q2dx5;8 schedule in mice infected with A2780 (ovarian carcinoma) cells.; type: functional
Summary of the method: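 Staged A2780 tumours in mice. Dosing was intravenous, every other day for 5 doses, starting 8 days after implantation. Optimal dose is the one below the excessively toxic dose. Activity is reported as gross log cell kill.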

Mus musculus [12] = species: Mus musculus; experiment: Gross log cell kill activity at optimal dose of 30 units for q2dx5;26 schedule in mice infected with L2987 (Lung carcinoma) cells; type: functional
Mus musculus [13] = species: Mus musculus; experiment: %T/C at optimal dose of 30 units for q2dx5;12 schedule in mice infected with HOC79 (ovarian ca.) cells.
M109 [14] = experiment: In vivo efficacy against Madison Murine lung carcinoma M109 tumors implanted sc and the drug given iv every day x 5 beginning 4 days post implantation.; type: functional, Mus musculus
Summary of the method: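 Murine M109 tumor was implanted subcutaneously, a site distal to drug administration. Dosing was iv daily ×5 starting 4 days after implant. Activity was expressed as gross log cell kill (LCK) of the analogue at its maximum tolerated dose, alongside LCK for paclitaxel at a historically determined efficacious dose. An LCK of 1 is counted as active.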

Row | IC50 (HCT-116) [nM] | SMILES | Efficacy (M109 [1]) | Ratio [2] | Ratio [3] | other results
1 | 1.1 | CC(=O)O[C@H]1C(=O)[C@@]2(C)C([C@H](OC(=O)c3ccccc3)[C@]3(O)CC(OC(=O)[C@H](O)[C@@H](NC(=O)OC(C)(C)C)c4ccccc4)C(C)=C1C3(C)C)[C@]1(OC(C)=O)CO[C@@H]1C[C@@H]2OCOCCO (some centres not stated) | 136 | 0.7 | 1.6 | 
2 | 1.7 | CSCO[C@H]1C[C@H]2OC[C@@]2(OC(C)=O)C2[C@H](OC(=O)c3ccccc3)[C@]3(O)CC(OC(=O)[C@H](O)[C@@H](NC(=O)OC(C)(C)C)c4ccco4)C(C)=C([C@@H](OC(C)=O)C(=O)[C@@]21C)C3(C)C (some centres not stated) | 104 | 1 | 1.6 | 
3 | 0.9 | COCCOCO[C@H]1C[C@H]2OC[C@@]2(OC(C)=O)C2[C@H](OC(=O)c3ccccc3)[C@]3(O)CC(OC(=O)[C@H](O)[C@@H](NC(=O)c4ccccc4)c4ccccc4)C(C)=C([C@@H](OC(C)=O)C(=O)[C@@]21C)C3(C)C (some centres not stated) | 132 |  | 1.1 | 
4 | 1.3 | CO[C@H]1C[C@H]2OC[C@@]2(OC(C)=O)C2[C@H](OC(=O)c3ccccc3)[C@]3(O)CC(OC(=O)[C@H](O)[C@@H](NC(=O)OC(C)(C)C)c4ccco4)C(C)=C([C@@H](OC(C)=O)C(=O)[C@@]21C)C3(C)C (some centres not stated) |  |  | 0.4 | Efficacy (M109 [4]): 121; Ratio [5]: 1.7
5 | 1.4 | COCO[C@H]1C[C@H]2OC[C@@]2(OC(C)=O)C2[C@H](OC(=O)c3ccccc3)[C@]3(O)CC(OC(=O)[C@H](O)[C@@H](NC(=O)c4ccccc4)c4ccccc4)C(C)=C([C@@H](OC(C)=O)C(=O)[C@@]21C)C3(C)C (some centres not stated) | 192 | 10 | 0.5 | 
6 |  | CC(=O)O[C@H]1C(=O)[C@@]2(C)[C@H]([C@H](OC(=O)c3ccccc3)[C@]3(O)C[C@H](OC(=O)[C@H](O)[C@@H](NC(=O)c4ccccc4)c4ccccc4)C(C)=C1C3(C)C)[C@]1(OC(C)=O)CO[C@@H]1C[C@@H]2O [PACLITAXEL] |  | 200 | 1 | C/T (Mus musculus [6]): 0; C/T (Mus musculus [7]): 0; C/T (Mus musculus [8]): 0; C/T (Mus musculus [9]): 1; LCK (Mus musculus [10]): 2.8; LCK (Mus musculus [11]): 6.1; LCK (Mus musculus [12]): 1.3; %T/C (Mus musculus [13]): 273%
7 | 0.7 | CSCO[C@H]1C[C@H]2OC[C@@]2(OC(C)=O)C2[C@H](OC(=O)c3ccccc3)[C@]3(O)CC(OC(=O)[C@H](O)[C@H](C=C(C)C)NC(=O)OC(C)(C)C)C(C)=C([C@@H](OC(C)=O)C(=O)[C@@]21C)C3(C)C (some centres not stated) | 109 | 3.3 | 1.1 | 
8 | 2.2 | CCOCO[C@H]1C[C@H]2OC[C@@]2(OC(C)=O)C2[C@H](OC(=O)c3ccccc3)[C@]3(O)CC(OC(=O)[C@H](O)[C@@H](NC(=O)c4ccccc4)c4ccccc4)C(C)=C([C@@H](OC(C)=O)C(=O)[C@@]21C)C3(C)C (some centres not stated) | 132 |  | 0.6 | 
9 | 1.1 | COCO[C@H]1C[C@H]2OC[C@@]2(OC(C)=O)C2[C@H](OC(=O)c3ccccc3)[C@]3(O)CC(OC(=O)[C@H](O)[C@@H](NC(=O)OC(C)(C)C)c4ccccc4)C(C)=C([C@@H](OC(C)=O)C(=O)[C@@]21C)C3(C)C (some centres not stated) | 118 | 2 | 0.2 | 
10 | 1.7 | CSCO[C@H]1C[C@H]2OC[C@@]2(OC(C)=O)C2[C@H](OC(=O)c3ccccc3)[C@]3(O)CC(OC(=O)[C@H](O)[C@@H](NC(=O)OC(C)C)c4ccccc4)C(C)=C([C@@H](OC(C)=O)C(=O)[C@@]21C)C3(C)C (some centres not stated) | 191 |  | 1.6 | Efficacy (M109 [14]): 0.5
11 | 0.6 | CSCO[C@H]1C[C@H]2OC[C@@]2(OC(C)=O)C2[C@H](OC(=O)c3ccccc3)[C@]3(O)CC(OC(=O)[C@H](O)[C@@H](NC(=O)c4ccccc4)c4ccco4)C(C)=C([C@@H](OC(C)=O)C(=O)[C@@]21C)C3(C)C (some centres not stated) | 191 |  | 1 | Efficacy (M109 [14]): 1.1
12 | 1.3 | COCO[C@H]1C[C@H]2OC[C@@]2(OC(C)=O)C2[C@H](OC(=O)c3ccccc3)[C@]3(O)CC(OC(=O)[C@H](O)[C@@H](NC(=O)OC(C)(C)C)c4ccco4)C(C)=C([C@@H](OC(C)=O)C(=O)[C@@]21C)C3(C)C (some centres not stated) | 118 | 5.6 | 0.4 | 
13 | 1.4 | COCO[C@H]1C[C@H]2OC[C@@]2(OC(C)=O)C2[C@H](OC(=O)c3ccccc3)[C@]3(O)CC(OC(=O)[C@H](O)[C@@H](NC(=O)OCc4ccccc4)c4ccccc4)C(C)=C([C@@H](OC(C)=O)C(=O)[C@@]21C)C3(C)C (some centres not stated) | 139 |  | 0.6 | 
14 | 2.1 | COCO[C@H]1C[C@H]2OC[C@@]2(OC(C)=O)C2[C@H](OC(=O)c3ccccc3)[C@]3(O)CC(OC(=O)[C@H](O)[C@@H](NC(=O)c4ccccc4)c4ccco4)C(C)=C([C@@H](OC(C)=O)C(=O)[C@@]21C)C3(C)C (some centres not stated) |  |  | 2.3 | Efficacy (M109 [4]): 115
15 | 1.2 | CCCCOC(=O)N[C@@H](c1ccccc1)[C@@H](O)C(=O)OC1C[C@@]2(O)[C@@H](OC(=O)c3ccccc3)C3[C@](C)(C(=O)[C@H](OC(C)=O)C(=C1C)C2(C)C)[C@@H](OCSC)C[C@H]1OC[C@@]31OC(C)=O (some centres not stated) | 177 |  | 0.6 | Efficacy (M109 [14]): 0.2
16 | 1.7 | CC(=O)O[C@H]1C(=O)[C@@]2(C)C([C@H](OC(=O)c3ccccc3)[C@]3(O)CC(OC(=O)[C@H](O)[C@@H](NC(=O)OC(C)(C)C)c4ccco4)C(C)=C1C3(C)C)[C@]1(OC(C)=O)CO[C@@H]1C[C@@H]2OCOCCO (some centres not stated) |  | 4.1 | 0.3 | 
17 | 0.9 | CC(=O)O[C@H]1C(=O)[C@@]2(C)C([C@H](OC(=O)c3ccccc3)[C@]3(O)CC(OC(=O)[C@H](O)[C@@H](NC(=O)OC(C)C)c4ccco4)C(C)=C1C3(C)C)[C@]1(OC(C)=O)CO[C@@H]1C[C@@H]2OCOCCO (some centres not stated) | 145 |  | 0.3 | 
18 | 1.1 | CC(=O)O[C@H]1C(=O)[C@@]2(C)C([C@H](OC(=O)c3ccccc3)[C@]3(O)CC(OC(=O)[C@H](O)[C@@H](NC(=O)c4ccccc4)c4ccccc4)C(C)=C1C3(C)C)[C@]1(OC(C)=O)CO[C@@H]1C[C@@H]2OCOCCO (some centres not stated) | 238 |  | 1 | Efficacy (M109 [14]): 0.9
